Only some compounds are listed: those with a hit (about 2% of all), similar ones and a draw of the others.
SR-BI uptake up = activators of SR-BI mediated HDL lipid uptake; hit rate 0.096% among 320,000; CHO ldlA[mSR-BI] cells, DiI-HDL uptake fluorescence, 3 h; 100 = double the neutral-control signal; AID 504775; activation, % at 12.5 µM;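 active = mean replicate activation of at least 60% and every replicate at or above 60%; inconclusive = mean or all-replicate condition met, but not both; inactive = mean below 60% and not all replicates reaching 60%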;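 also: 0% = median plate neutral-control signal and 100% = twice that signal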
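Test system: SR-BI-overexpressing, LDLR-lacking CHO cells; Also added: labelled HDL, 10 µg/mL; Measured by: bottom-read cell fluorescence after medium removal, ex 550/em 595 nm; Timing: 3 h uptake period with compound, 37 °C; Buffer or medium: F12, 0.5% BSA, 25 mM HEPES; Doses: single compound concentration, delivered by pin transfer.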
CDK5 p35 inh = CDK5/p35 (human) kinase inhibition. Recombinant CDK5/p35, ADP-Glo luminescence, 60 min. AID 488839. hit rate 0.01% among 330,000. inhibition, % at 10 µM. Q00535+Q15078;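 active = highest replicate inhibition of at least 50% and at least 75% of replicates reaching 50%; inconclusive = only one of the two criteria met; inactive = both criteria failed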;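 also: plate controls were DMSO neutral control for no effect and GW8510 at 10 µM for full effect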
dFosB activator = enhances mouse delta FosB homodimer DNA binding. P13346. purified delta FosB, TAMRA-CDK5 oligo fluorescence polarization; percent of positive-control signal above neutral wells. activation, % at 25 µM. hit rate 0.99% among 340,000. AID 493131;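 active = mean activation above about 17%, with every replicate also reaching it, limit read from the data, passing the limit was not always enough; inconclusive = only one of the two conditions met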
Target sequence (P13346 whole entry, looked up): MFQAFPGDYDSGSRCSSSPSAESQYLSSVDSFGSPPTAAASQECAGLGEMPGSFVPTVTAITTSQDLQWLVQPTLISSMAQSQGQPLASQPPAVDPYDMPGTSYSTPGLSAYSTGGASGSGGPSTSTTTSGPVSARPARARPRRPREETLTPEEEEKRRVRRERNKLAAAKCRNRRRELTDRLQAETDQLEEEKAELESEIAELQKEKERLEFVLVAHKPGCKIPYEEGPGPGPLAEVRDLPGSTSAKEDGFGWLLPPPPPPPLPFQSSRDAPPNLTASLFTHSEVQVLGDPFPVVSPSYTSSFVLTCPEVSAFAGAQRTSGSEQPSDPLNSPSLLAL
SR-BI HDL uptake = blocks mouse SR-BI lipid uptake from DiI-HDL; AID 488896; Q61009; inhibition, % at 12.5 µM; ldlA[mSR-BI] CHO cells, DiI-HDL uptake fluorescence, 3 h; hit rate 0.96% among 320,000;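 active = mean replicate inhibition of at least 70% and a set share of replicates each scoring 70 or more; inconclusive = meets just one of the two criteria; inactive = fails both criteria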;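 also: 0% = median of neutral control wells and 100% = median of positive control wells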
Active calls of the source: *; ? = inconclusive; · = not tested or not shown.

SMILES | SR-BI uptake up | CDK5 p35 inh | dFosB activator | SR-BI HDL uptake
C=CC[n+]1c(/C=C2\C=Cc3cc(C)ccc3N2CC)ccc2ccccc21 | -80 | 4 | 0 | 80*
CCCCn1c(N)c(-c2nc3ccccc3s2)c2c([N+](=O)[O-])nn(C)c(=O)c21 | -93 | 0 | -7 | 93*
COc1cc2c(cc1OC)CN(C(=O)C1CCC(=O)N(CCCN3CCOCC3)C1)CC2 (stereo not drawn) | 21 | -1 | -2 | -21
COc1cc(/C=C/C(=O)Nc2cc(C(F)(F)F)ccc2Cl)cc(OC)c1OC | -78 | -2 | -3 | 78*
Cc1cc(NC(=O)/C=C/c2cccc(F)c2)n(-c2nc3ccccc3[nH]2)n1 | -95 | -1 | 6 | 95*
CN(CC(=O)Nc1ccc(F)cc1)CC(=O)N1CCCCCC1 | 9 | -2 | -3 | -9
Cc1cc(C)n(-c2ccc(NC(=O)C3CCCCN3Cc3cccc4c3OCO4)cc2)n1 (stereo not drawn) | -89 | 0 | -1 | 89*
COc1ccc(-c2cc(C(=O)Nc3cc(C)n(Cc4ccc(Cl)cc4)n3)no2)cc1OC | -70 | -2 | 32* | ?
CCCOc1cccc(-c2cc(C(=O)NN)c3ccccc3n2)c1 | -84 | 0 | -9 | 84*
CCOC(=O)c1sc(NN=C(C(=O)OC)C(=O)OC)c(C(=O)OCC)c1C | -74 | 3 | 2 | 74*
COc1cccc(CNC(=O)C2CCCN(S(=O)(=O)c3ccc4c(c3)C(C)(C)C(=O)N4C)C2)c1 (stereo not drawn) | 1 | -2 | -6 | -1
COc1ccc(NC(=O)CSc2nc(N)c(C#N)cc2C#N)cc1 | 6 | 0 | -2 | -6
C=CCN1C(=O)/C(=C2/Sc3ccc(OC)cc3N2C)SC1=Nc1ccccc1 | -96 | 1 | -4 | 96*
O=C(Cc1cccc(F)c1F)NC1CCCN(Cc2ccc(Cl)cc2)C1 (stereo not drawn) | -10 | -2 | -6 | 10
Nc1cc([N+](=O)[O-])cc2oc(-c3ccccc3)cc12 | -70 | -2 | 2 | 70*
CN(C)c1ccc(C=c2c3ccccc3n3c2c2c([n+]3C)CCCC2)cc1 | -40 | 4 | 86* | 40
CC(C)Oc1ccc(C(=O)Nc2ccc(NC(=O)c3ccco3)c(Cl)c2)cc1 | · | -1 | 3 | 79*
Cc1ccc(S(=O)(=O)N2CCN(Cc3cc(C(C)(C)C)ccc3O)CC2)cc1 | 1 | 1 | -5 | -1
Cc1nc2ccc(Br)cc2c(=O)n1Cc1cccs1 | -7 | 0 | -7 | 7
COc1ccc(/C=N/Nc2cc(C)nc3c(C)cccc23)cc1 | -29 | -1 | 6 | 29
C[C@H]1CN([C@@H](C)CO)C(=O)c2cccc(NC(=O)Nc3ccc(F)cc3)c2O[C@@H]1CN(C)Cc1ccc(C(=O)O)cc1 | -3 | 0 | 2 | 3
O=C(Nc1cccnc1)/C(N=Nc1ccc(Cl)c(C(F)(F)F)c1)=C(\O)c1ccccc1 | -77 | -1 | -9 | 77*
COc1cccc(C(C(=O)NC2CCCC2)N(C(=O)c2ccco2)c2ccccc2)c1OC (stereo not drawn) | · | 2 | 0 | ·
Cc1ccc2oc(=O)n(Cc3ccccc3)c2c1 | -11 | 0 | -3 | 11
CN(C)c1cc(-c2ccc(Cl)cc2Cl)oc(=O)c1Cl | -17 | 5 | 10 | 17
SMILES | SR-BI uptake up | CDK5 p35 inh | dFosB activator | SR-BI HDL uptake
Cc1cc(Cl)ccc1OCC(=O)N1CCCCC1 | 0 | 1 | -3 | 0
Cc1ccc2nc(NC3=NC(CC(=O)O)C(=O)N3)nc(C)c2c1 (stereo not drawn) | 11 | · | · | -11
COc1ccccc1NC(=O)NNC(=O)c1cc2ccccc2cc1O | -94 | -3 | 14 | 94*
COc1ccc(NC(=O)CNc2cccc(C#N)c2)cc1Cl | -27 | -1 | -5 | 27
COc1ccccc1/C=N/N(C(C)=O)c1nc(-c2ccc(F)cc2)cs1 | -82 | -6 | -5 | 82*
O=C(CN1C(=O)S/C(=C\c2ccc(F)cc2)C1=O)NC1C=CS(=O)(=O)C1 (stereo not drawn) | -2 | 0 | 13 | 2
C=CCC[C@@H](Cc1ccc(F)cc1)C(=O)OC[C@@H](Cc1c[nH]c2ccccc12)NC(=O)[C@H](CC=C)CC(=O)N[C@H](CO)Cc1ccccc1 | -8 | 0 | 1 | 8

Compound activity: PubChem, Broad Institute
